Measured values from ChEMBL document CHEMBL2390849, “Glycosylation enhances the anti-migratory activities of isomalyngamide A analogs” (Eur J Med Chem, 2013).
The source made the active and inactive calls. The calls are words filed in the database; no cut-off is given here.

What was measured:
[1] = test system: MDA-MB-231; assay: Inhibition of human MDA-MB-231 cell adhesion to fibronectin at 20 uM after 48 hrs by crystal violet staining-based spectrophotometric analysis relative to control; type: functional; conditions: MDA-MB-231, 48 h
How it was run: (§1)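 Cells pretreated 48 h with compound, trypsinized, and resuspended at 2 × 10^5 cells/mL in DMEM with 0.1% BSA. Added to wells coated overnight at 4 °C with fibronectin or collagen IV ([…] as printed), then blocked with 0.1% BSA. Adhesion 60 min at 37 °C. Adherent cells fixed in 10% formaldehyde and stained with 0.05% crystal violet. Dye extracted, A595 read. Reported as percent of untreated control, triplicate.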

[2] = test system: MDA-MB-231; assay: Effect on RAC1 expression level in human MDA-MB-231 cells at 10 to 30 uM after 24 hrs by Western blotting analysis; type: functional, cell-based
How it was run: (§2)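 Cells treated 24 h with the indicated concentrations. Lysates immunoblotted with antibodies to total FAK, phospho-FAK (Y397), total paxillin and Rac1, with β-actin as internal control. Bands detected by enhanced chemiluminescence.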

[3] = test system: MDA-MB-231; assay: Antimigratory activity against human MDA-MB-231 cells after overnight incubation by Boyden chamber assay; type: functional, cell-based
How it was run: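 Boyden chamber (8 µm polycarbonate membrane coated with Matrigel, […] as printed). Cells trypsinized into serum-free medium at 2.5 × 10^5 cells/mL containing test agent, placed in upper chamber. Lower chamber holds medium with 5% FBS as chemoattractant. Overnight at 37 °C. Transmigrated cells fixed in methanol, Giemsa-stained, counted in three random fields. IC50 is the mean of three independent experiments.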

[4] = test system: MDA-MB-231; assay: Inhibition of human MDA-MB-231 cell adhesion to fibronectin at 10 uM after 48 hrs by crystal violet staining-based spectrophotometric analysis relative to control; type: functional; conditions: MDA-MB-231, 48 h; how it was run: as §1
[5] = test system: MDA-MB-231; assay: Inhibition of human MDA-MB-231 cell invasion at 20 to 30 uM after 24 hrs by Transwell assay; type: functional, cell-based
How it was run: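 Transwell inserts with 8 µm pores precoated with Matrigel. Cells seeded at 8 × 10^4 cells/mL in serum-free medium with compound or DMSO, 24 h. Lower wells hold 5% FBS-containing medium as chemoattractant. Invaded cells fixed and stained, then counted in three random fields. Run in triplicate, expressed as percent of untreated control.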

[6] = test system: MDA-MB-231; assay: Inhibition of human MDA-MB-231 cell adhesion to fibronectin at 30 uM after 48 hrs by crystal violet staining-based spectrophotometric analysis relative to control; type: functional; conditions: MDA-MB-231, 48 h; how it was run: as §1
[7] = test system: MDA-MB-231; assay: Effect on FAK expression level in human MDA-MB-231 cells at 10 to 30 uM after 24 hrs by Western blotting analysis; type: functional, cell-based; how it was run: as §2
[8] = test system: MDA-MB-231; assay: Inhibition of human MDA-MB-231 cell adhesion to fibronectin after 48 hrs by crystal violet staining-based spectrophotometric analysis; type: functional; how it was run: as §1
[9] = target: Focal adhesion kinase 1 (Homo sapiens) (UniProt Q05397); assay: Inhibition of FAK phosphorylation at Tyr397 in human MDA-MB-231 cells after 24 hrs by Western blotting analysis; type: cell-based; how it was run: as §2
Sequence of Focal adhesion kinase 1 (Homo sapiens) (Q05397 2-1052 limits assumed): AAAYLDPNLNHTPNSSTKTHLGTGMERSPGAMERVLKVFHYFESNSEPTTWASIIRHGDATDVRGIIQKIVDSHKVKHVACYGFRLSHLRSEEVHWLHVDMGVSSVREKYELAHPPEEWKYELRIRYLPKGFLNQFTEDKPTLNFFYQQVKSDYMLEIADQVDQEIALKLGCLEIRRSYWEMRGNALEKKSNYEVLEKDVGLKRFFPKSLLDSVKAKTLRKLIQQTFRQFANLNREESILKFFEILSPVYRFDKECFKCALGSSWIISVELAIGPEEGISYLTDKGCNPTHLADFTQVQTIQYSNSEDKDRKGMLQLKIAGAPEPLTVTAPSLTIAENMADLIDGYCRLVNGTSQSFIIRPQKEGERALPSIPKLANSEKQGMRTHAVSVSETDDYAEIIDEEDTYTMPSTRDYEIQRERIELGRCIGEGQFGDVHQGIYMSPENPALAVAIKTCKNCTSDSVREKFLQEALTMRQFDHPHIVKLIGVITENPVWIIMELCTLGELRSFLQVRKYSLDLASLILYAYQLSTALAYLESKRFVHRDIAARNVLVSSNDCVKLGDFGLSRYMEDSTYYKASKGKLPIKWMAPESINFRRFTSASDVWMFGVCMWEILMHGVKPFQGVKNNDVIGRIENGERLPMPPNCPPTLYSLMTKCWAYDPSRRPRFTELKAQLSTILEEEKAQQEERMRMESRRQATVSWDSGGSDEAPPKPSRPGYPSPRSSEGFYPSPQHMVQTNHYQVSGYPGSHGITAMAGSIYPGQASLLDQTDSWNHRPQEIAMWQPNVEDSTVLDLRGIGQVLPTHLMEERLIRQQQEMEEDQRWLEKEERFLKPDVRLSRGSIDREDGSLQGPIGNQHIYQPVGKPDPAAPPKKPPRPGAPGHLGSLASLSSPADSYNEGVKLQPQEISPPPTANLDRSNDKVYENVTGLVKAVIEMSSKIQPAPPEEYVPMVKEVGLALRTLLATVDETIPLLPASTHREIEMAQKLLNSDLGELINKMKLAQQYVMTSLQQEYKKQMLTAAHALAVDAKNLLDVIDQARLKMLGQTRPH

[10] = test system: MDA-MB-231; assay: Antimigratory activity against human MDA-MB-231 cells at 25 uM after 24 hrs by scratch wound healing assay; type: functional, cell-based
How it was run: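 Cells grown overnight at 37 °C to a confluent monolayer in duplicate wells, then scratched with a pipette tip. Migration into the wound photographed at 0 and 24 h at 100× magnification.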

[11] = test system: MDA-MB-231; assay: Inhibition of human MDA-MB-231 cell adhesion to collagen 4 after 48 hrs by crystal violet staining-based spectrophotometric analysis; type: functional; how it was run: as §1
[12] = test system: MDA-MB-231; assay: Effect on paxillin expression level in human MDA-MB-231 cells after 24 hrs by Western blotting analysis; type: functional, cell-based; how it was run: as §2
[13] = test system: MDA-MB-231; assay: Cytotoxicity against human MDA-MB-231 cells at 10 to 30 uM after 48 hrs by MTT assay; type: functional, cell-based
[14] = test system: MDA-MB-231; assay: Inhibition of human MDA-MB-231 cell adhesion to fibronectin at 10 to 30 uM after 48 hrs by crystal violet staining-based spectrophotometric analysis relative to control; type: functional; how it was run: as §1

IC50 [3] [µM] | inhibition [9] | SMILES | adhesion % at 20 µM [1] [%] | Activity [2] | Activity [3] | adhesion % at 10 µM [4] [%] | inhibition [5] | adhesion % at 30 µM [6] [%] | Activity [7] | inhibition [8] | Activity [10] | inhibition [11] | Activity [12] | Activity [13] | inhibition [14]
11.8 | Dose-dependent effect | CCCCCCCCCCCCCC(=O)NCCNC(=O)C(C)(C)C(=O)NCCO[C@@H]1O[C@H](COC(C)=O)[C@H](OC(C)=O)[C@H](OC(C)=O)[C@H]1OC(C)=O | 69 | inactive | Dose-dependent effect | 79 | Active | 58 | inactive | Dose-dependent effect | Active | Dose-dependent effect | Dose-dependent effect | inactive | –
11.7 | Dose-dependent effect | CCCCCCCCCCCCCC(=O)NCCNC(=O)C(C)(C)C(=O)NCCO[C@H]1O[C@H](COC(C)=O)[C@@H](OC(C)=O)[C@H](OC(C)=O)[C@@H]1OC(C)=O | – | inactive | Dose-dependent effect | – | Active | – | inactive | Dose-dependent effect | Active | Dose-dependent effect | Dose-dependent effect | inactive | –
– | – | CCCCCCCCCCCCCC(=O)NCCNC(=O)C(C)(C)C(=O)NCC(=O)O | – | – | – | – | Active | – | – | – | Active | – | – | inactive | Active
> 50 | – | CCCCCCCCCCCCCC(=O)NCCNC(=O)C(C)(C)C(=O)NCCO[C@@H]1O[C@H](COC(C)=O)[C@@H](O[C@@H]2O[C@H](COC(C)=O)[C@H](OC(C)=O)[C@H](OC(C)=O)[C@H]2OC(C)=O)[C@H](OC(C)=O)[C@H]1OC(C)=O | – | – | – | – | Active | – | – | Dose-dependent effect | Active | Dose-dependent effect | – | inactive | –
